One test addresses Tubulin (Bos taurus, UniProt Q6B856+Q862L2+Q862F3). The experiment in a line: In vitro inhibition of tubulin polymerization measured as turbidity formed by centrifugation. Format: protein assay. The gist of the method:
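Microtubule protein purified from bovine brain by assembly (37 °C)/disassembly (0 °C) cycles in MES buffer (pH 6.6) with glycerol and GTP; used at 2 mg/mL with 1 mM GTP. Compounds added in DMSO; assembly started by temperature jump from 4 to 37 °C and followed by turbidity at 350 nm. IC50 taken as concentration giving 50% inhibition of assembly rate.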

Test [1] relates to MCF7. In words: Inhibitory activity against growth of MCF-7 cell line. Format: functional, cell-based. The note with it: Homo sapiens. Put shortly:
(§1)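 For MCF7 cells, cultured in supplemented RPMI 1640 (10% fetal calf serum, 10 mM HEPES, pH 7.4), exposure ran 168 h to nine serial dilutions in triplicate. Viability was read by microculture tetrazolium assay. IC50 is the concentration halving optical density relative to untreated controls; ratio is compound IC50 over parent dolastatin IC50.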

The test system of test [2] is L1210. In words: Inhibitory activity against growth of L1210 cell line. Type of test: functional, cell-based. The note with it: Mus musculus. Put shortly: (§2)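 L1210 murine leukemia cells in RPMI 1640 with 10% fetal calf serum, 2 mM glutamine, antibiotics and 10 mM HEPES (pH 7.4). Treatment lasted 48 h at nine serial dilutions in triplicate, with a microculture tetrazolium read-out. IC50 gives 50% optical density reduction versus untreated cells; ratio is compound IC50 divided by parent dolastatin IC50.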

The test system of test [3] is HT-29. The experiment in a line: Inhibitory activity against growth of HT-29 cell line. Format: functional, cell-based. The note with it: Homo sapiens. Put shortly: (§3)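 HT-29 cells grown in RPMI 1640 with 10% fetal calf serum, 2 mM glutamine, antibiotics and 10 mM HEPES (pH 7.4). Exposed for 96 h to nine serial dilutions in triplicate; growth read by microculture tetrazolium assay. IC50 is the concentration lowering optical density 50% versus untreated controls; ratio is compound IC50 over parent dolastatin IC50.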

In test [4] the test system is MCF7. The experiment in a line: Selectivity was evaluated [Selectivity = IC50 / IC50 of Dolastatin] against MCF-7 cell line. Format: functional, Homo sapiens. The gist of the method: as §1
For test [5], the system named is HT-29. In words: Selectivity was evaluated [Selectivity = IC50 / IC50 of Dolastatin] against HT-29 cell line. Format: functional, Homo sapiens. The gist of the method:
as §3

The test system of test [6] is L1210. In words: Selectivity was evaluated [Selectivity = IC50 / IC50 of Dolastatin] against L1210 cell line. Format: functional, Mus musculus. Put shortly:
as §2

Where a SMILES comes first, the peptide text is derived from it. [ ]: non-standard residue; d: D form. The star is where a group is joined. X2 = COC1=CC(=O)N(C(=O)[C@@H](O*)C(C)C)[C@H]1Cc1ccccc1; Dolaproine = CO[C@@H]([C@@H]1CCCN1)[C@@H](C)C(=O)O; NMe2Val = CC(C)[C@@H](C(=O)*)N(C)C; X1 = c1ccc(CC(N*)c2nccs2)cc1; NMeV = CN[C@H](C(=O)O)C(C)C

What is called IC50 is the midpoint of a concentration-inhibition curve. In the case of `CC[C@]1(O)C[C@H]2CN(CCc3c([nH]c4ccccc34)[C@@](C(=O)OC)(c3cc4c(cc3OC)N(C=O)[C@H]3[C@@](O)(C(=O)OC)[C@H](OC(C)=O)[C@]5(CC)C=CCN6CC[C@]43[C@@H]65)C2)C1` [VINCRISTINE], the IC50 amounted to 1800 nM against Tubulin, 0.84 nM with MCF7 [1], 0.73 nM in the test with L1210 [2] and 2.06 nM with HT-29 [3].
As to `CC[C@H](C)[C@@H]([C@@H](CC(=O)N1CCC[C@H]1C(=O)O[C@H](C(=O)N1C(=O)C=C(OC)[C@@H]1Cc1ccccc1)C(C)C)OC)N(C)C(=O)[C@@H](NC(=O)[C@H](C(C)C)N(C)C)C(C)C`, the values for the Selectivity in the test on MCF7 [4], with HT-29 [5] and with L1210 [6] were 5, 1365 and 12, respectively. The IC50 amounted to 3600 nM against Tubulin, 0.19 nM in the test with MCF7 [1], 1.58 nM in the test with L1210 [2] and 396 nM with HT-29 [3].
`CC[C@H](C)[C@@H]([C@@H](CC(=O)N1CCC[C@H]1[C@H](OC)[C@@H](C)C(=O)N[C@@H](Cc1ccccc1)c1nccs1)OC)N(C)C(=O)[C@@H](NC(=O)[C@H](C(C)C)N(C)C)C(C)C` [DOLASTATIN-10]: the IC50 against Tubulin is 2200 nM; with MCF7 [1], 0.03 nM.
`CO[C@H]([C@@H](C)C(=O)NC(Cc1ccccc1)c1nccs1)[C@@H]1CCCN1C(=O)[C@@H]1CCCN1C(=O)[C@H](C(C)C)N(C)C(=O)[C@@H](NC(=O)[C@H](C(C)C)N(C)C)C(C)C` (some centres undefined) (NMe2Val-V[NMeV]P[Dolaproine]-X1): the Selectivity in the test with MCF7 [4] came out at 83; with HT-29 [5], 190; in the test with L1210 [6] it was 90. Moreover, the IC50 against Tubulin was 13000 nM; with MCF7 [1], 2.48 nM; with L1210 [2], 2.72 nM; in the test on HT-29 [3], 11.4 nM.
For `COC1=CC(=O)N(C(=O)[C@@H](OC(=O)[C@@H]2CCCN2C(=O)[C@@H]2CCCN2C(=O)[C@H](C(C)C)N(C)C(=O)[C@@H](NC(=O)[C@H](C(C)C)N(C)C)C(C)C)C(C)C)[C@H]1Cc1ccccc1` [DOLASTATIN 15] (NMe2Val-V[NMeV]PP-X2), the IC50 turned out to be 17000 nM at Tubulin, 0.04 nM with MCF7 [1], 0.13 nM in the test on L1210 [2] and 0.29 nM in the test on HT-29 [3].

These data come from ChEMBL document CHEMBL1131603, “Synthesis and biological activity of chimeric structures derived from the cytotoxic natural compounds dolastatin 10 and dolastatin 15” (J Med Chem, 1998).
